This note sets out measurements from ChEMBL document CHEMBL4513216, “Probing the Open Global Health Chemical Diversity Library for Multistage-Active Starting Points for Next-Generation Antimalarials” (ACS Infect Dis, 2020).

SMILES strings stand for the structures.

This data set is described as follows: Toxicity liver stage against HepG2, at 10uM. In kind it is cell-based. Details: test concentration 10 uM, cell line HepG2-A16-CD81EGFP. Particulars: human, HepG2-A16-CD81EGFP cells; read-out: INHIBITION
A digest of the protocol: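 Uninfected HepG2-A16-CD81EGFP cells, 3 × 10^3 per well, 1536-well, plated on prespotted compound at 10 μM final, parasite-free screening media added to match infected plates; puromycin 10 μM positive, DMSO 0.5% negative; run in parallel with 48 h PbLuc assay at 37 °C, 5% CO2; viability by CellTiter-Glo luminescence, normalized to controls.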

Consider `Cc1ccc(NC(=O)c2ccc(=O)n(CC(=O)NC3CCCC3)n2)cc1`, for which the cytotoxicity at 10 µM was -3.63%.

`CC(CN1CCC(CCO)CC1)n1cnc2ccccc21` (centres undefined): the cytotoxicity at 10 µM turned out to be 5.34%.

Take `CCc1nc(NC2CCN(CC(=O)NC3CC3)CC2)c2cnn(C)c2n1`: the cytotoxicity at 10 µM was found to be 4.99%.

Take `Cc1cc(CNC2(c3ccccc3)CCCCC2)no1`: the cytotoxicity at 10 µM stood at 2.94%.

For `c1cc(CN2CCN(Cc3cscn3)CC2)cs1`, the cytotoxicity at 10 µM turned out to be 2.45%.

Consider `Cc1cnccc1NC(=O)CCc1ccsc1`, for which the cytotoxicity at 10 µM was -3.51%.

Consider `CCCc1cc(=O)n(CC(N)=O)c(-n2nc(C)cc2C)n1`, for which the cytotoxicity at 10 µM is 0.097%.

With `Cc1c[nH]c(C2CCCN(Cc3cccc(C(=O)O)c3)C2)n1` (centres undefined), the cytotoxicity at 10 µM was determined as 9.59%.

On to `Cc1noc(C2CCCN(C(=O)c3ccc(Br)o3)C2)n1` (centres undefined), for which the cytotoxicity at 10 µM is 1.73%.

Consider `COCCN1CCC2(CC1)CC(NC(=O)CN(C)C)c1ccccc1O2` (centres undefined), for which the cytotoxicity at 10 µM turned out to be 0.169%.

Turning to `O=C(COCCOc1ccccc1)Nc1ccnn1CC1CCOC1` (centres undefined), the cytotoxicity at 10 µM stood at 1.88%.

On to `Cn1nc(C2CCCN(Cc3ccc(F)cc3F)C2)c2nccnc21` (centres undefined), for which the cytotoxicity at 10 µM is -8.46%.

For the compound `Cc1ccc(N2CC[C@@H]3CN(Cc4cc[nH]n4)C[C@@H]3C2)nn1`, the cytotoxicity at 10 µM turned out to be 3.47%.

For `CCCN1CCCn2nc(CNC(=O)CC(C)n3ccnc3C)cc2C1` (centres undefined), the cytotoxicity at 10 µM was -9.4%.

Consider `COc1ccccc1C1(CNc2nnc(C)c(C)c2C#N)CCOCC1`, for which the cytotoxicity at 10 µM came to 6.77%.

On to `CN1CCC(N2C[C@H](O)C[C@H]2c2nc(Cc3ccccc3)no2)CC1`, for which the cytotoxicity at 10 µM was found to be 10.7%.

As to `COC[C@@H]1CC[C@H]2[C@H](CCN2C(=O)c2ccncc2F)O1`, the cytotoxicity at 10 µM is -8.82%.

Turning to `CC(=O)N[C@@H]1CN(C(=O)c2cnccn2)C[C@H]1c1ccc(C)cc1`, the cytotoxicity at 10 µM came out at 6.62%.

With `CS(=O)(=O)c1ccc2c(c1)N(C(=O)c1cccc(F)c1)CCC2`, the cytotoxicity at 10 µM amounted to 8.05%.

Turning to `Cc1nc(CN2CCC(O)(c3ccccc3F)CC2)c2ccccn12`, the cytotoxicity at 10 µM came out at 2.45%.

Turning to `CC(C)n1ccc(CN2CCOC(CNc3cccnn3)C2)n1` (centres undefined), the cytotoxicity at 10 µM is -16.6%.

On to `Cc1ccc(-c2ccnc(NC(c3ncccc3C)C3CC3)n2)c(C)n1` (centres undefined), for which the cytotoxicity at 10 µM was determined as 0.656%.

For `Cc1ccc(N2CCCC(N(C)Cc3nnc(C4CC4)o3)C2)nn1` (centres undefined), the cytotoxicity at 10 µM stood at 6.2%.

Take `CC(=O)N1CC(C)CN(C(=O)c2cccnc2C)c2ccccc21` (centres undefined): the cytotoxicity at 10 µM is 6.45%.

Regarding `CNC(=O)c1cn[nH]c1C1(C)CCCN(CC2(O)CCCCC2)C1` (centres undefined), the cytotoxicity at 10 µM was -26%.

As for `Cc1ccc(-c2noc(CN3CCOC(Cn4cccn4)C3)n2)cc1` (centres undefined), the cytotoxicity at 10 µM is -5.98%.

`CC(NC(=O)N(C)CCOc1ccccc1F)c1nncn1C` (centres undefined): the cytotoxicity at 10 µM was -9.92%.

With `CC(C)C(=O)NCc1ccnc(Oc2ccc(F)cc2)c1`, the cytotoxicity at 10 µM was 6.06%.

Consider `CN(C)c1cccc(C(=O)N2CCc3ccc(=O)[nH]c3CC2)c1`, for which the cytotoxicity at 10 µM is 9.23%.

With `COc1ccc(C[C@H]2CN(C3CCOCC3)CC[C@H]2OCC2CC2)cc1`, the cytotoxicity at 10 µM was -6.57%.

In the case of `CC(=O)N1CCCCC1c1nc2c(c(N3CCCCC3)n1)CN(C)CC2` (centres undefined), the cytotoxicity at 10 µM was -0.0788%.

For the compound `Cc1csc(CN2CC[C@H]3C[C@H](c4ccncn4)O[C@@H]3C2)n1`, the cytotoxicity at 10 µM was -148%.

For the compound `Cc1nccn1-c1cccc(C2CCCN2)n1` (centres undefined), the cytotoxicity at 10 µM was 10.6%.

In the case of `Cc1ccc(C(=O)N2CC[C@H]3[C@H]2CCN3CC2CCOCC2)cn1`, the cytotoxicity at 10 µM is -73.3%.

Consider `Cn1ccnc1CN1CCCC(Cc2ccccn2)C1` (centres undefined), for which the cytotoxicity at 10 µM was found to be 2.75%.

`Cc1ncsc1CCC(=O)N1CCCC[C@H](N(C)C)C1`: the cytotoxicity at 10 µM is -22.5%.

Consider `Cc1nn(C)c(N2CCOCC2)c1CNC(C(N)=O)c1ccccc1` (centres undefined), for which the cytotoxicity at 10 µM is -6.86%.

In the case of `CC(C)CCN1C[C@@H]2C[C@H](C(=O)Nc3cccnc3)[C@H](C1)O2`, the cytotoxicity at 10 µM was -82.5%.

`CC(NC(=O)c1ccoc1)C(=O)N(C)Cc1ccsc1` (centres undefined): the cytotoxicity at 10 µM was -1.77%.
